Laboratory results from ChEMBL document CHEMBL5712087, “Targeting bromodomain-containing protein 4 (BRD4) inhibits MYC expression in colorectal cancer cells” (Neoplasia, 2019).
Calls of active or inactive are those of the source. The calls are words filed in the database; no cut-off is given here.

Experiments:
[1] = target: T1, von Hippel-Lindau disease tumor suppressor/Bromodomain-containing protein 4 (Homo sapiens) (UniProt O60885+P40337); assay: PROTAC activity at BRD4/VHL E3 ligase in human DLD-1 cells assessed as decrease in BRD4 protein degradation at 5 to 10 uM for 24 hrs by Western blot analysis; assay type: cell-based; conditions: dose 5-10 µM
T1 sequence (P40337 whole entry, looked up, other chains not shown): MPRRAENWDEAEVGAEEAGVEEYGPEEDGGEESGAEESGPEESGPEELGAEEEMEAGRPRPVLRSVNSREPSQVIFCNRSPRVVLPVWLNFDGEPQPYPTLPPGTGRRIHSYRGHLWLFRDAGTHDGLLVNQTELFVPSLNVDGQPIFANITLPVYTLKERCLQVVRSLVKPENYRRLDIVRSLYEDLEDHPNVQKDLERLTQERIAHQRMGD
In short: (§1)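 Eight CRC lines exposed 24 h to PROTAC at 5 or 10 µM (stocks 2 mM in DMSO, diluted in PBS or medium). Lysis in RIPA with protease/phosphatase inhibitors and 2.5 mmol/l DTT; 15 µg protein on 10% SDS-PAGE, semi-dry transfer to nitrocellulose. Anti-BRD4 or anti-MYC at 1:1,000 overnight at 4 °C; GAPDH or β-actin loading control; chemiluminescence.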

[2] = target: T1, von Hippel-Lindau disease tumor suppressor/Bromodomain-containing protein 4 (Homo sapiens); assay: PROTAC activity at BRD4/VHL E3 ligase in human LS174T cells assessed as BRD4 protein degradation at 250 nM for 2 hrs and measured 22 hrs after washout by Western blot analysis; assay type: cell-based
In short: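 LS174t cells were exposed to PROTAC for 2 h. For washout, the PROTAC was removed by changing the culture medium and cells were harvested 22 h later. BRD4 was assessed by western blot (15 µg lysate, 10% SDS-PAGE, chemiluminescence), normalised against GAPDH/β-actin.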

[3] = target: T1, von Hippel-Lindau disease tumor suppressor/Bromodomain-containing protein 4 (Homo sapiens); assay: PROTAC activity at BRD4/VHL E3 ligase in human fibroblast cells assessed as effect on MYC protein expression at 100 to 250 nM for 24 hrs by Western blot analysis; assay type: cell-based; conditions: dose 100-250 nM
In short: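 Normal human dermal fibroblasts in 10% FCS medium were treated with 100 or 250 nM PROTAC. BRD4 and MYC protein were assessed by western blot (15 µg RIPA lysate, 10% SDS-PAGE, primary 1:1,000 overnight at 4 °C), with GAPDH/β-actin as loading control.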

[4] = target: T1, von Hippel-Lindau disease tumor suppressor/Bromodomain-containing protein 4 (Homo sapiens); assay: PROTAC activity at BRD4/VHL E3 ligase in human LS174T cells assessed as BRD4 mRNA level at 500 to 1000 nM for 24 hrs by RT-qPCR analysis; assay type: cell-based; conditions: dose 500-1000 nM
In short: (§2)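 LS174t cells were treated for 24 h, then total RNA was Trizol-extracted from 10^6 cells and integrity-checked. 0.7 µg RNA was reverse transcribed and SYBR-type qPCR run for 40 cycles (95 °C 15 s, 60 °C 60 s), with melt-curve control. MYC or BRD4 mRNA was normalised to PPIA and ACTB by the ΔΔCq method. Experiments were run at least three times; mean ± SD.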

[5] = target: T1, von Hippel-Lindau disease tumor suppressor/Bromodomain-containing protein 4 (Homo sapiens); assay: PROTAC activity at BRD4/VHL E3 ligase in human LS174T cells assessed as decrease in MYC protein expression at 5 to 10 uM for 24 hrs by Western blot analysis; assay type: cell-based; conditions: dose 5-10 µM
In short: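 Eight CRC lines, including LS174t (RPMI 1640) and SW480 (DMEM/HamsF12), all with 10% FCS, were treated with PROTAC at 5 and 10 µM. BRD4 and MYC proteins were detected by immunoblot (RIPA lysate, 15 µg, 10% gel, primary 1:1,000 overnight at 4 °C), with GAPDH/β-actin as loading control.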

[6] = target: T1, von Hippel-Lindau disease tumor suppressor/Bromodomain-containing protein 4 (Homo sapiens); assay: PROTAC activity at BRD4/VHL E3 ligase in human HCT116 p53-/- cells assessed as decrease in BRD4 protein degradation at 5 to 10 uM for 24 hrs by Western blot analysis; assay type: cell-based; conditions: HCT-116, dose 5-10 µM; in short: as §1
[7] = target: T1, von Hippel-Lindau disease tumor suppressor/Bromodomain-containing protein 4 (Homo sapiens); assay: PROTAC activity at BRD4/VHL E3 ligase in human LS174T cells assessed as BRD4 protein degradation at 1 µM for 2 hrs by Immunofluorescence analysis
[8] = target: T1, von Hippel-Lindau disease tumor suppressor/Bromodomain-containing protein 4 (Homo sapiens); assay: PROTAC activity at BRD4/VHL E3 ligase in human LS174T cells assessed as decrease in MYC mRNA level at 100 to 1000 nM for 24 hrs by RT-qPCR analysis; assay type: cell-based; conditions: dose 100-1000 nM; in short: as §2
[9] = target: T1, von Hippel-Lindau disease tumor suppressor/Bromodomain-containing protein 4 (Homo sapiens); assay: PROTAC activity at BRD4/VHL E3 ligase in human LS174T cells assessed as complete BRD4 protein degradation at […] for 24 hrs by Western blot analysis; assay type: cell-based
In short: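 LS174t cells (RPMI 1640, 10% FCS) were exposed to 1 nM–10 µM for 24 h. Lysates in RIPA with inhibitors and 2.5 mmol/l DTT; 15 µg protein was run on 10% SDS-PAGE and transferred to nitrocellulose. BRD4 or MYC primary antibodies were used at 1:1,000 overnight at 4 °C, HRP secondary 1:10,000, and GAPDH/β-actin as loading control. Detection was by chemiluminescence.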

[10] = target: T1, von Hippel-Lindau disease tumor suppressor/Bromodomain-containing protein 4 (Homo sapiens); assay: PROTAC activity at BRD4/VHL E3 ligase in human LS174T dbet1 resistant cells assessed as BRD4 protein degradation at 500 to 1000 nM for 24 hrs by Western blot analysis; assay type: cell-based; conditions: dose 500-1000 nM
In short: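 Resistant LS174t cells were derived by four months' exposure to rising dBET1 concentrations, with outgrowing cells expanded. Resistant and parental cells were then treated and analysed for BRD4 and MYC protein by western blot (GAPDH/β-actin control) and for MYC mRNA by qPCR normalised to PPIA/ACTB (ΔΔCq).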

[11] = target: T2, Protein cereblon/Bromodomain-containing protein 4 (Homo sapiens) (UniProt O60885+Q96SW2); assay: PROTAC activity at BRD4/Cereblon in human LS174T cells assessed as BRD4 protein degradation at 250 to 500 nM pretreated with thalidomide for 4 hrs by Western blot analysis; assay type: cell-based; conditions: dose 250-500 nM
T2 sequence (Q96SW2 whole entry, looked up, other chains not shown): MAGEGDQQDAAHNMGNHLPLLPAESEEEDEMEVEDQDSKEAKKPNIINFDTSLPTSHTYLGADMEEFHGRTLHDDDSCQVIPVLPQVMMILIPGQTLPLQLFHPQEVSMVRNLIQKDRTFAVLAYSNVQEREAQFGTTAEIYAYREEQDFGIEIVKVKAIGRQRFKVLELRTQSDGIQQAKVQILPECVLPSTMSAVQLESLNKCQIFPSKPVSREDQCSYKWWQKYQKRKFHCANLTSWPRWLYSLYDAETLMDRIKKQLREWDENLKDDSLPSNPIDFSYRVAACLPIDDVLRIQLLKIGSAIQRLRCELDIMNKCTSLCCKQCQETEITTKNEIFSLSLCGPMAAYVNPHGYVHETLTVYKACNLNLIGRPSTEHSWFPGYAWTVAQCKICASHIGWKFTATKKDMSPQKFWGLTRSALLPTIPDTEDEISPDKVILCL

[12] = target: T2, Protein cereblon/Bromodomain-containing protein 4 (Homo sapiens); assay: PROTAC activity at BRD4/Cereblon in human LS174T cells assessed as decrease in MYC protein expression at 5 to 10 uM for 24 hrs by Western blot analysis; assay type: cell-based; conditions: dose 5-10 µM; in short: as §1
[13] = target: T2, Protein cereblon/Bromodomain-containing protein 4 (Homo sapiens); assay: PROTAC activity at BRD4/Cereblon in human SW480 cells assessed as decrease in BRD4 protein degradation at 5 to 10 uM for 24 hrs by Western blot analysis; assay type: cell-based; conditions: dose 5-10 µM; in short: as §1
[14] = target: T2, Protein cereblon/Bromodomain-containing protein 4 (Homo sapiens); assay: PROTAC activity at BRD4/Cereblon in human HCT116 p53-/- cells assessed as decrease in MYC protein expression at 5 to 10 uM for 24 hrs by Western blot analysis; assay type: cell-based; conditions: HCT-116, dose 5-10 µM; in short: as §1
[15] = target: T2, Protein cereblon/Bromodomain-containing protein 4 (Homo sapiens); assay: PROTAC activity at BRD4/Cereblon in human LS174T-dbet1 resistant cells assessed as BRD4 protein degradation at 500 to 1000 nM for 24 hrs by Western blot analysis; assay type: cell-based; conditions: dose 500-1000 nM
[16] = target: T2, Protein cereblon/Bromodomain-containing protein 4 (Homo sapiens); assay: PROTAC activity at BRD4/Cereblon in human LS174T-dbet1 resistant cells assessed as MYC protein expression at 500 to 1000 nM for 24 hrs by Western blot analysis; assay type: cell-based; conditions: dose 500-1000 nM
[17] = target: T2, Protein cereblon/Bromodomain-containing protein 4 (Homo sapiens); assay: PROTAC activity at BRD4/Cereblon in human LS174T cells assessed as BRD4 mRNA level at 500 to 1000 nM for 24 hrs by RT-qPCR analysis; assay type: cell-based; conditions: dose 500-1000 nM
In short: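 Total RNA from 10^6 cells after 24 h treatment, Trizol-extracted and integrity-checked. 0.7 µg reverse transcribed, then SYBR-type qPCR: 95 °C 5 min, 40 cycles of 95 °C 15 s/60 °C 60 s. Melting curves checked. MYC or BRD4 normalised to PPIA and ACTB by ΔΔCq. At least three experiments; means ± SD.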

SMILES | Activity [1] | Activity [2] | Activity [3] | Activity [4] | Activity [5] | Activity [6] | Activity [7] | Activity [8] | Activity [9] | Activity [10] | Activity [11] | Activity [12] | Activity [13] | Activity [14] | Activity [15] | Activity [16] | Activity [17]
Cc1ncsc1-c1ccc(CNC(=O)[C@@H]2C[C@@H](O)CN2C(=O)[C@@H](NC(=O)COCCOCCOCCNC(=O)C[C@@H]2N=C(c3ccc(Cl)cc3)c3c(sc(C)c3C)-n3c(C)nnc32)C(C)(C)C)cc1 | inactive | inactive | inactive | inactive | Active | Active | Active | Active | Active | Active |  |  |  |  |  |  | 
Cc1sc2c(c1C)C(c1ccc(Cl)cc1)=N[C@@H](CC(=O)NCCCCNC(=O)COc1cccc3c1C(=O)N(C1CCC(=O)NC1=O)C3=O)c1nnc(C)n1-2 (some centres not stated) |  |  |  |  |  |  |  |  |  |  | inactive | Active | inactive | Active | inactive | inactive | inactive
